The text below walks through data of ChEMBL document CHEMBL1137523, “Efficient one-pot synthesis of biologically active polysubstituted aromatic amines” (Bioorg Med Chem, 2007).

The test system of experiment [1] is L929. Nature of the experiment: Growth inhibition of mouse L929 cells after 5 days by MTT assay. It counts as functional, cell-based. As to conditions: L929, 120 h. The procedure, abridged:
(§1)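 L-929 cells (DSMZ) were grown in DME with 10% newborn calf serum at 37 °C, 10% CO2, in humid air. In microtiter plates, a suspension of 50,000 cells/mL was added to a serial dilution of inhibitor (2:1 cell suspension to dilution). Metabolic activity per well was read by MTT after 5 days.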

The subject of experiment [2] is L929. As to the kind of experiment: Growth inhibition of mouse L929 cells below 40 ug/mL after 5 days by MTT assay. It counts as functional, cell-based. The procedure, abridged:
as §1
(In general: Formazan colour is commonly taken as a measure of viable cells.)

A further experiment concerns Potorous tridactylus. Nature of the experiment: Effect on cell morphology in PtK2 potoroo cells assessed as changes in morphology at 50 ug/mL after 18 hrs.

Structures are written as SMILES. Converted amounts (≈) assume the structure as drawn. The source made the active and inactive calls. No cut-off for these calls is given here.

Broadly, the IC50 is the concentration needed to halve the response being measured. Low values mean inhibition by little substance, high ones a need for much substance.

In turn, `COc1ccc(N(Cc2ccccc2)Cc2ccccc2OC)cc1` yielded an IC50 with L929 [1] above 40 µg/mL. Further, the result in the experiment with L929 [2] was inactive.
The compound `COc1ccc(N(Cc2ccc([N+](=O)[O-])cc2)Cc2ccccc2OC)cc1` came in with an IC50 in the experiment with L929 [1] above 40 µg/mL.
Same read-out and setting: the value for `COc1ccc(N(Cc2ccccc2)Cc2ccc([N+](=O)[O-])cc2)cc1` was above 40 µg/mL.
Same read-out and setting: then `O=C(O)Cc1ccc(NCc2ccccc2)cc1`, with above 40 µg/mL; and `Cc1ccc(N(Cc2ccccc2)Cc2ccccc2)cc1`, with 11 µg/mL (≈ 38.3 µM); and `c1ccc(CNc2ccccn2)cc1`, with 35 µg/mL (≈ 190 µM).
Same read-out and setting: the value for `COc1ccc(N(Cc2ccccc2)Cc2ccccc2)cc1` was 12 µg/mL (≈ 39.6 µM); that for `COc1ccc(NC(C)c2ccco2)cc1` (stereo unspecified) was 40 µg/mL (≈ 184 µM).
Consider `CCCCCCCCCN(CC(C)C)c1ccc(OC)cc1`, for which it took 20 µg/mL (≈ 65.5 µM) to reach half-maximal inhibition in the experiment on L929 [1] (IC50).
Same read-out and setting: the value for `COc1ccc(N(Cc2ccccc2OC)CC(C)C)cc1` was 15 µg/mL (≈ 50.1 µM); that for `CCCCCCCCCNc1ccc(OC)cc1` was 12 µg/mL (≈ 48.1 µM).
Same read-out and setting: the value for `COc1ccc(N(Cc2ccccc2)CC(C)C)cc1` was 10 µg/mL (≈ 37.1 µM).
In the experiment with L929 [1], `O=[N+]([O-])c1cc(O)ccc1NCc1ccccc1` gave an IC50 of 9 µg/mL (≈ 36.8 µM). Also, the outcome with Potorous tridactylus was Active.
`COc1ccc(NCc2ccccc2OC)cc1` returned an IC50 in the experiment on L929 [1] of 25 µg/mL (≈ 103 µM).
In the experiment with L929 [1], `Cc1ccc(NCc2ccccc2)cc1` [N-BENZYL-4-METHYLANILINE] registered an IC50 above 40 µg/mL. Also, the outcome in the experiment with L929 [2] was inactive.
`COc1ccc(CNc2ccc(O)c([N+](=O)[O-])c2)cc1`: the IC50 with L929 [1] was determined as 20 µg/mL (≈ 72.9 µM).
Regarding `COc1ccc(NCC(C)C)cc1`, in the experiment on L929 [1], the IC50 was above 40 µg/mL. The result in the experiment with L929 [2] was inactive.
For the compound `Cc1ccc(N(Cc2ccccc2)CC(C)C)cc1`, the IC50 with L929 [1] was determined as 5 µg/mL (≈ 19.7 µM). For the same compound, in the experiment with Potorous tridactylus, the result was Active.
`Cc1ccc(N(CC(C)C)CC(C)C)cc1` displayed an IC50 with L929 [1] of 13 µg/mL (≈ 59.3 µM).
Compound `COc1ccc(NCc2ccc([N+](=O)[O-])cc2)cc1` registered an IC50 with L929 [1] above 40 µg/mL.
Still for that read-out and setting: the value for `COc1ccc(NC(C)c2ccccc2)cc1` (stereo unspecified) was 30 µg/mL (≈ 132 µM).
On the same count and under the same terms, then `COc1ccc(NC(C)c2ccsc2)cc1` (stereo unspecified), with 30 µg/mL (≈ 129 µM).
`COc1ccc(N(CC(C)C)CC(C)C)cc1` had an IC50 with L929 [1] of 25 µg/mL (≈ 106 µM).
Still for that read-out and setting: then `CC(=O)c1ccc(NCc2ccccc2)cc1`, with 22 µg/mL (≈ 97.7 µM).
In the experiment on L929 [1], `COc1ccc(N(Cc2ccc([N+](=O)[O-])cc2)CC(C)C)cc1` gave an IC50 above 40 µg/mL. Also, the result in the experiment with L929 [2] was inactive.
